In the library only some 1.7% were active in any assay of this set; here they are far more common.
NR1D1 modulator – modulates human Rev-erb alpha binding to DNA; Rev-erbα–FITC-DNA binding, fluorescence polarization, 90 min; AID 1259318; 0.79% of 370,000 active; activity, % at 10 µM;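 active = activity above about 14%, limit read from the data; passing the limit was not always enough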;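 also: 0% = DMSO wells with 35 nM protein and 100% = DMSO wells with 750 nM protein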
HNF4A DNA FP – change in binding of human HNF4 alpha to DNA; HNF4a-FITC DNA binding, fluorescence polarization, 1 h; P41235; 0.3% of 360,000 active; activity change, % at 10 µM; AID 1224865; in the data active = activity change above about 30%, passing the limit was not always enough
CSN inh – CSN deneddylation inhibition. AID 651999. 0.38% of 360,000 active. inhibition, % at 12.5 µM. Q92905. Purified CSN, SCF-Nedd8-OG deneddylation, fluorescence polarization;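 active = pattern-corrected inhibition above about 35%, with an unprinted fluorescence ratio check between 0.5 and 1.5, limit read from the data, passing the limit was not always enough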;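 also: 0% = enzyme with substrate and 100% = substrate without enzyme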
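Schedule: reaction 90 min, room temperature / Assay system: HEK293T-derived human Csn5 enzyme / Input: Csn5 at 0.24 nM final / Measure: inhibition of Csn5 cleavage, % / Control set: substrate-only high control, full reaction low control / Technique: fluorescence polarization of the substrate / Buffer or medium: Tris/NaCl/DTT buffer, pH 7.5 / Reagent: SCFSkp2-Nedd8OG substrate at 10 nM final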
TPT1 inhibitor – inhibitors of Candida albicans tRNA 2'-phosphotransferase TPT1. recombinant caTPT1, FP RNA substrate dephosphorylation. inhibition, % at 5 µM. 0.81% of 300,000 active. AID 1962;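 active = inhibition above the mean of all tested compounds plus 3 SD, set per screening campaign, cut at about 24% in these data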;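 also: plate controls were DMSO alone for no effect and ferristatin control at 100 nM for full effect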
TPT1 inh confirm – confirmation of Candida albicans TPT1 inhibitors. shares compounds with TPT1 inhibitor. recombinant caTPT1, fluorescence polarization, RNase T1 coupled. inhibition, % at 5 µM. 74% of 2,400 active. AID 2149;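 active = inhibition above the primary screen limit, the mean inhibition of all tested compounds plus 3 SD, cut at about 25% in these data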
RNase T1 counter – blocks Aspergillus oryzae RNase T1, a TPT1 counter-screen; shares compounds with TPT1 inhibitor; RNase T1 cleavage, fluorescence polarization, 1536-well; inhibition, % at 5 µM; 83% of 2,400 active; AID 2153;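 active = inhibition above the solvent-only control well mean plus 3 SD, limit set per screening run, cut at about 23% in these data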;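 also: plate controls were DMSO wells with enzyme for no effect and wells without RNase T1 for full effect; inhibitors block cleavage so intact labeled substrate keeps polarization high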
Target sequence (P00651 whole entry, looked up): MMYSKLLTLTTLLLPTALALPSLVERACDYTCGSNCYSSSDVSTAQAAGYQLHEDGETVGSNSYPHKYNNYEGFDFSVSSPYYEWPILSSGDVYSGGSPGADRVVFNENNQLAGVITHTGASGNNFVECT
Active calls of the source: *; . = not tested or not shown; + = active, no number.

SMILES	NR1D1 modulator	HNF4A DNA FP	CSN inh	TPT1 inhibitor	TPT1 inh confirm	RNase T1 counter
O=C1NC(=S)S/C1=C\c1cc(Cl)ccc1Cl	0	-1	9	.	.	.
COc1ccc(C(=O)c2sc3nc(-c4ccc(OC)cc4)ccc3c2N)cc1	-4	16	4	54*	83*	91*
O=c1[nH]c(/C=C/c2ccc(Br)cc2)nc2ccccc12	6	3	0	-2	.	.
Cc1cc(N2C(=O)C(O)=C(C(=O)c3cc4ccccc4o3)C2c2cccc(Br)c2)no1 (centres undefined)	4	0	7	31*	13	25*
COc1ccc(Oc2cnc3ccccc3n2)cc1	5	-4	1	66*	4	5
CC(C)(S)C(N)C(=O)O (centres undefined)	-4	.	.	.	.	.
O=C(NCC1CCCO1)c1nn2c(C(F)(F)F)cc(-c3cccs3)nc2c1Cl (centres undefined)	-3	10	6	-2	.	.
CC(/C=C/c1ccc(N(C)C)cc1)=N\N=C(/N)SC1CC(=O)N(c2ccc(C(=O)O)cc2)C1=O (centres undefined)	-1	40*	13	26*	28*	43*
COc1cc(/C=C2\SC(=Nc3cccnc3)NC2=O)cc(OC)c1OC	-5	8	12	52*	73*	84*
CCOC(=O)c1c(-c2ccc(OC)cc2)csc1/N=C/C1=C(O)CCCC1=O	4	4	11	139*	33*	50*
Cc1nn(-c2ccccc2)c(C)c1/C=N\N1CCN(Cc2ccccc2Cl)CC1	0	.	.	.	.	.
c1ccc2c(CN3CCOCC3)csc2c1	-4	-2	0	-5	.	.
CCN(CC)C(=O)c1ccc(Oc2ccc([N+](=O)[O-])cc2Cl)cc1	-8	1	-1	44*	5	7
COc1ccccc1/C=C/C=C1\Oc2c(ccc(O)c2CN2CCN(CCO)CC2)C1=O	8	40*	64	39*	46*	54*
O=c1[nH]c(CSc2nc(-c3ccccc3)cs2)nc2ccccc12	1	0	3	3	.	.
CC/C(C)=N\N=C\c1c(O)n(CC)c2cc(C3=NNC(=O)CC3)ccc12	.	11	12	51*	35*	47*
CN1CCc2c(sc3nc(NN)n(Cc4ccccc4)c(=O)c23)C1	-2	22	11	38*	46*	54*
COc1cc(/C=C2\SC(=Nc3ccccc3)NC2=O)cc(Cl)c1O	10	123	150	105*	114*	110*
COc1ccc(N/C=C2\CCc3ccccc3C2=O)cc1	-1	22	18	51*	59*	71*
CC1=[N+](CC(=O)c2ccccc2)CCn2cccc21	0	2	-12	49*	-2	1
COc1cccc(-c2nc(CS(=O)(=O)CC(=O)NCCc3ccc(C)cc3)c(C)o2)c1	6	5	0	-2	.	.
CCOc1ccc(C(=O)C2CCN(C(=O)c3ccccc3C(=O)O)CC2)cc1	-3	-1	-1	-1	.	.
COc1cc(C2C(C#N)=C(N)N(c3ccc(F)cc3)C3=C2S(=O)(=O)CC3)ccc1O (centres undefined)	-3	15	13	32*	13	26*
COc1cccc(-n2c(SCC(N)=O)nc3ccccc3c2=O)c1	-3	30	20	40*	60*	75*
CN(C)S(=O)(=O)c1ccc(C(=O)OCC(=O)N2CC3(C)CC2CC(C)(C)C3)cc1 (centres undefined)	0	0	2	.	.	.
SMILES	NR1D1 modulator	HNF4A DNA FP	CSN inh	TPT1 inhibitor	TPT1 inh confirm	RNase T1 counter
C=C[C@H]1CN2CC[C@@H]1C[C@@H]2[C@H](O)c1ccnc2ccc(OC)cc12	3	.	.	.	.	.
CCOC(=O)/C(C#N)=C/c1ccc(OCC(=O)Nc2ccc(C)c(C)c2)c(OC)c1	3	-1	-1	-1	.	.
O=C1Nc2cc(C(=O)N3CCN(c4ccccc4F)CC3)ccc2NC1CSCc1ccccc1F (centres undefined)	.	.	.	134*	91*	99*
CCCc1ccc(-c2cc(NC(=O)Cc3c(C)[nH]c4ccccc34)ccc2N(C)c2cccnc2)cc1	-2	.	.	.	.	.
CCOc1ccc(C2C(C#N)=C(N)SC(N)=C2C#N)cc1OC	.	.	.	115*	39*	56*
COc1ccc(-c2ccc3c(N)c(C(=O)c4cccc(OC)c4)sc3n2)cc1	1	13	4	63*	63*	74*
CCOC(=O)N1CCN(C(=O)c2[nH]c(C(F)(F)F)nc2-c2ccccc2)CC1	4	0	-2	.	.	.
